Laboratory results as given in publication PMC3941710 (Journal of medicinal chemistry, 2009).

Columns and labels:
[1] = target: T1, human sex hormone binding globulin (SHBG) (Homo sapiens, UniProt P04278); assay: Binding to purified human SHBG; conditions: size-exclusion HPLC / ITLC
T1 sequence (P04278 30-402): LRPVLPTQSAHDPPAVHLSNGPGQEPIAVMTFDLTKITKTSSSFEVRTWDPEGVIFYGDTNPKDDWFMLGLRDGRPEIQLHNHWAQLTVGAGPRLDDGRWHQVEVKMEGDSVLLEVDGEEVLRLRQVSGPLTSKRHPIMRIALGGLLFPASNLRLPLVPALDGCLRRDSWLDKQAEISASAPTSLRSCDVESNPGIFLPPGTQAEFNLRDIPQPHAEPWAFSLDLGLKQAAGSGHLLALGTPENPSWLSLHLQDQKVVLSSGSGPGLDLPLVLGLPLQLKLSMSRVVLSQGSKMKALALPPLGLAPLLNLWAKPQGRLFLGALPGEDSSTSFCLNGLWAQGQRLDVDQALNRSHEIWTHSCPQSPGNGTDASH

Stability in PBS = assay type: physicochemical; conditions: PBS/CH3CN 10:1, pH 7.1, ambient temperature, up to 24 h
[2] = system: LNCaP human prostate cancer cells; assay: Uptake and subcellular distribution in LNCaP cells; assay type: cell-based; conditions: proliferating LNCaP monolayer, 24 h exposure
PC-3 cells = assay: Uptake of 8 in PC-3 cells with or without DHT at 4 °C; assay type: cell-based, human; conditions: 0.1 μCi/mL 8, 0.1 μM DHT, 16 h
How it was run: (§1)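 Cells with very low or no AR expression. Non-radioactive DHT competitor was added before the radioiodinated test compound to block AR binding. Cells were grown with the test compound at 4 °C for 16 h and cellular retention was compared with DHT-free cells.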

MCF-7 cells = assay: Uptake of 8 in MCF7 cells with or without DHT at 4 °C; assay type: cell-based, human; conditions: 0.1 μCi/mL 8, 0.1 μM DHT, 16 h
How it was run: as §1

[3] = system: intraperitoneal NIH:OVCAR-3 xenografts; assay: Biodistribution and imaging of 8 in athymic mice with ip NIH:OVCAR-3 xenografts; assay type: in vivo, mouse
[4] = system: intraperitoneal NIH:OVCAR-3 xenografts; assay: Therapy with 8 in OVCAR-3-bearing athymic mice; assay type: in vivo, mouse
[5] = Binding and stability in human serum
[6] = Binding and stability in mouse serum
[7] = Binding and stability in rabbit serum
[8] = system: LNCaP human prostate cancer cells; assay: Cell survival of LNCaP cells; assay type: cell-based; conditions: 48 h, extracellular concentration 8 μCi/mL
How it was run: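 LNCaP cells plated at 2000 cells/well, allowed to attach for 24 h, then given fresh charcoal–dextran-stripped medium containing radioactive test compound. Survival read by CellTiter-Fluor viability assay or CellTiter 96 AQueous One Solution proliferation assay.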

[9] = system: intraperitoneal NIH:OVCAR-3 xenografts; assay type: in vivo, mouse
[10] = system: intraperitoneal NIH:OVCAR-3 xenografts; assay: Fractionated therapy and biodistribution of 13 in OVCAR-3-bearing mice; assay type: in vivo, mouse
[11] = Biodistribution of fractionated ip doses of 13 in healthy mice; assay type: in vivo, mouse; conditions: control (healthy) mice
[12] = cell pellet, six fractionated ip treatments
[13] = 13 (0.25 mCi) + SHBG therapy group, or SHBG only

## C[C@]12CCC(=O)C[C@@H]1CC[C@@H]1[C@@H]2CC[C@]2(C)[C@@H](OC(=O)CCC(=O)O[C@H]3C[C@H](n4cc([125I])c(=O)[nH]c4=O)O[C@@H]3CO)CC[C@@H]12 [compound 8, 5-[^125I]Iodo-3′-O-(17β-succinyl-5α-androstan-3-one)-2′-deoxyuridine]
[1]
  binding to pure SHBG isolated from human serum: bind to pure SHBG isolated from human serum
Stability in PBS
  stability in PBS: stable in PBS
[2]
  Bmax (single cell-binding isotherm): 1.4 × 10^−6 pmol/cell
PC-3 cells
  effect of DHT competitor on cellular retention: In neither PC-3 nor MCF-7 cells was the cellular retention of 8 influenced by the presence of competitor
MCF-7 cells
  effect of DHT competitor on cellular retention: In neither PC-3 nor MCF-7 cells was the cellular retention of 8 influenced by the presence of competitor
[3]; 24 h and later after ip administration
  peritoneal lavage radioactivity associated with OVCAR-3 cells: > 95%
[3]; 72 h after ip administration
  uptake in uterus: up to 1 % ID/g
[3]; 72 h after ip administration of 45 μCi 8
  whole body radioactivity associated with the intraperitoneal tumor (ROI): 8.3% ± 2.1%
[3]; 72 h after ip injection of 45 μCi 8
  fraction of lavage radioactivity associated with cancer cells: > 97%
[4]; 12 days after the last of six therapeutic doses, decay corrected
  radioactivity retained in tumors: ~ 0.5 % ID/g
[4]; [12]
  range of weight: 0.012 to 0.781 g
[4]; six fractionated ip treatments
  average cell pellet weight (g) (SEM): 0.380(0.111) g
[4]; tumors 12 days after the last of six doses
  ^125I bound to DNA as share of total cell-associated radioactivity: 86.8% ± 7.4%
[5]
  binding to SHBG in human serum: bind to SHBG in rabbit and human serum
[5]; human serum, after 60 min of incubation
  intact compound remaining: > 91%
[6]
  binding to mouse serum: does not bind to mouse serum
[6]; mouse serum, no SHBG
  time in which mouse serum degrades 8 to 1: < 10 min
[7]
  binding to SHBG in rabbit serum: bind to SHBG in rabbit and human serum
[7]; rabbit serum, after 60 min of incubation
  intact compound remaining: > 84%

## C[C@]12CCC(=O)C[C@@H]1CC[C@@H]1[C@@H]2CC[C@]2(C)[C@@H](OC(=O)CCC(=O)O[C@H]3C[C@H](n4cc([125I])c(=O)[nH]c4=O)O[C@@H]3COP(=O)(O)O)CC[C@@H]12 [compound 13, 5-[^125I]Iodo-3′-O-(17β-succinyl-5α-androstan-3-one)-2′-deoxyuridin-5′-yl Monophosphate]
[1]
  binding to pure SHBG isolated from human serum: bind to pure SHBG isolated from human serum
Stability in PBS
  stability in PBS: stable in PBS
[8]
  cells dead: Ninety percent
[9]; 0.25 mCi dose
  adverse effects from hematologic data: no overt adverse effects
[9]; necropsy after bolus dose of 13
  fold lower radioactivity in blood than in cancer cells: > 2.5 ×
[10]; OVCAR-3 mice, blood
  percent injected dose per gram of tissue, blood: 0.003(0.0010) percent injected dose per gram of tissue
[10]; OVCAR-3 mice, heart
  percent injected dose per gram of tissue, heart: 0.003(0.0004) percent injected dose per gram of tissue
[10]; OVCAR-3 mice, kidney
  percent injected dose per gram of tissue, kidney: 0.013(0.0063) percent injected dose per gram of tissue
[10]; OVCAR-3 mice, large intestine
  percent injected dose per gram of tissue, large intestine: 0.008(0.0009) percent injected dose per gram of tissue
[10]; OVCAR-3 mice, liver
  percent injected dose per gram of tissue, liver: 0.017(0.0020) percent injected dose per gram of tissue
[10]; OVCAR-3 mice, lung
  percent injected dose per gram of tissue, lung: 0.008(0.0018) percent injected dose per gram of tissue
[10]; OVCAR-3 mice, small intestine
  percent injected dose per gram of tissue, small intestine: 0.011(0.0014) percent injected dose per gram of tissue
[10]; OVCAR-3 mice, spleen
  percent injected dose per gram of tissue, spleen: 0.043(0.0103) percent injected dose per gram of tissue
[10]; OVCAR-3 mice, stomach
  percent injected dose per gram of tissue, stomach: 0.009(0.0010) percent injected dose per gram of tissue
[10]; OVCAR-3 mice, tumor
  percent injected dose per gram of tissue, tumor: 2.892(0.5317) percent injected dose per gram of tissue
[10]; OVCAR-3 mice, uterus
  percent injected dose per gram of tissue, uterus: 0.027(0.0051) percent injected dose per gram of tissue
[10]; [12]
  median weight: 0.064 g
  range of weight: 0.044 to 0.076 g
[10]; fractionated ip doses
  average retention of ^125I in OVCAR-3 cells: 0.0124 ± 0.0024 cpm/cell
[10]; fractionated ip doses, TCA precipitation
  radioactivity of surviving cancer cells recovered with DNA: Virtually all radioactivity associated with surviving cancer cells was recovered with DNA
[10]; six fractionated ip treatments
  average cell pellet weight (g) (SEM): 0.061(0.006) g
[11]; blood
  percent injected dose per gram of tissue, blood: 0.001(0.0001) percent injected dose per gram of tissue
[11]; heart
  percent injected dose per gram of tissue, heart: 0.002(0.0003) percent injected dose per gram of tissue
[11]; kidney
  percent injected dose per gram of tissue, kidney: 0.005(0.0005) percent injected dose per gram of tissue
[11]; large intestine
  percent injected dose per gram of tissue, large intestine: 0.005(0.0009) percent injected dose per gram of tissue
[11]; liver
  percent injected dose per gram of tissue, liver: 0.006(0.0005) percent injected dose per gram of tissue
[11]; lung
  percent injected dose per gram of tissue, lung: 0.004(0.0007) percent injected dose per gram of tissue
[11]; small intestine
  percent injected dose per gram of tissue, small intestine: 0.006(0.0016) percent injected dose per gram of tissue
[11]; spleen
  percent injected dose per gram of tissue, spleen: 0.025(0.0025) percent injected dose per gram of tissue
[11]; stomach
  percent injected dose per gram of tissue, stomach: 0.007(0.0002) percent injected dose per gram of tissue
[11]; uterus
  percent injected dose per gram of tissue, uterus: 0.015(0.0011) percent injected dose per gram of tissue
[5]
  binding to SHBG in human serum: bind to SHBG in rabbit and human serum
[6]
  binding to mouse serum: appears to bind to some unidentified component of mouse serum
[7]
  binding to SHBG in rabbit serum: bind to SHBG in rabbit and human serum

## CCOC(=O)CCC(=O)O[C@H]1C[C@H](n2cc([125I])c(=O)[nH]c2=O)O[C@@H]1CO [compound 17, 5-[^125I]Iodo-3′-O-succinyl-2′-deoxyuridine Ethyl Ester]
[1]
  binding to pure SHBG isolated from human serum: Neither the control reagent 17 nor compound 20, which is the metabolite of 13, binds to SHBG or to any component of analyzed sera

## O=c1[nH]c(=O)n([C@H]2C[C@H](O)[C@@H](COP(=O)(O)O)O2)cc1[125I] [compound 20, 5-[^125I]Iodo-2′-deoxyuridine-5′-monophosphate]
[1]
  binding to pure SHBG isolated from human serum: Neither the control reagent 17 nor compound 20, which is the metabolite of 13, binds to SHBG or to any component of analyzed sera
[6]; mouse serum, after 60 min of incubation
  intact compound remaining: does not survive incubation in mouse serum

B1: SHBG: Human SHBG (pure, lyophilized), injected ip alone as control or co-injected with 13 (protein, UniProt P04278 30-402, looked up)
Sex hormone-binding globulin: LRPVLPTQSAHDPPAVHLSNGPGQEPIAVMTFDLTKITKTSSSFEVRTWDPEGVIFYGDTNPKDDWFMLGLRDGRPEIQLHNHWAQLTVGAGPRLDDGRWHQVEVKMEGDSVLLEVDGEEVLRLRQVSGPLTSKRHPIMRIALGGLLFPASNLRLPLVPALDGCLRRDSWLDKQAEISASAPTSLRSCDVESNPGIFLPPGTQAEFNLRDIPQPHAEPWAFSLDLGLKQAAGSGHLLALGTPENPSWLSLHLQDQKVVLSSGSGPGLDLPLVLGLPLQLKLSMSRVVLSQGSKMKALALPPLGLAPLLNLWAKPQGRLFLGALPGEDSSTSFCLNGLWAQGQRLDVDQALNRSHEIWTHSCPQSPGNGTDASH
[9]; [13]
  hematocrit (Ht): 51.4 ± 1.6
  hemoglobin (Hb): 11.5 ± 1.3
[9]; 13 + SHBG or SHBG only
  average weight of solid tumors: 1.9 ± 0.8 g
